Results as given in ChEMBL document CHEMBL5252546, “Salutaxel, a Conjugate of Docetaxel and a Muramyl Dipeptide (MDP) Analogue, Acts as Multifunctional Prodrug That Inhibits Tumor Growth and Metastasis” (J Med Chem, 2018).
Active and inactive are the calls of the source. The rule behind the calls is not given here.

Assays:
[1] = Prodrug conversion in mouse plasma implanted with mouse 4T1 cells assessed as half life of docetaxel at 4 mg/kg,iv measured upto 72 hrs; assay type: ADME, organism-based; settings: in vivo
4T1 [2] = assay: Antitumor activity against mouse 4T1 cells implanted in BALB/c mouse assessed as decrease in MMP8 mRNA expression in lung at 20 mg/kg,iv administrated qd for 2 days by qRT-PCR analysis; assay type: functional, organism-based; settings: time 2.0 day
In short: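 Day 19 after 4T1 implantation, mice randomised into five groups; iv vehicle or 20 mg/kg plus ip C12-iE-DAP (50 μg/mouse) and MDP (100 μg/mouse) once daily for 2 days; killed after 48 h; lung mRNA for MMP8, MMP9, PROK2, S100A8, S100A9 and IL-1β by qPCR; mean ± SEM.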

[3] = Toxicity in BALB/c mouse xenografted with human MDA-MB-231 cells assessed as body weight loss at 10 mg/kg,iv administrated once per week for 3 weeks; assay type: organism-based; settings: in vivo, 504 h
[4] = Drug metabolism in rat hepatocytes assessed as MDA-205 metabolite formation at 20 uM incubated for 180 mins; assay type: ADME, cell-based, Hepatocyte; settings: 3 h
[5] = Prodrug conversion in mouse plasma implanted with mouse 4T1 cells assessed as MRT of docetaxel at 4 mg/kg,iv measured upto 72 hrs; assay type: ADME, organism-based; settings: in vivo
[6] = Cmax in rat at 2 mg/kg,iv measured upto 24 hrs; assay type: ADME, organism-based; parameters: time < 24 hrs, dose 2 mg/kg, route iv; settings: in vivo
In short: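 Rats were given a single iv injection at 2, 4 or 8 mg/kg. Plasma parent drug and released docetaxel were followed over time. Cmax, Tmax, AUC, MRT, t1/2, CL and Vss were reported for males, females and all animals combined.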

[7] = Prodrug conversion in mouse tumor implanted with mouse 4T1 cells assessed as AUC (0-t) of docetaxel at 4 mg/kg,iv measured upto 72 hrs; assay type: ADME, organism-based, Neoplasm; parameters: time < 72 hrs, dose 4 mg/kg, route iv; settings: in vivo
[8] = Cmax in Beagle dog at 4 mg/kg,iv measured upto 24 hrs; assay type: ADME, organism-based, Canis lupus familiaris; parameters: dose 4 mg/kg, time < 24 hrs, route iv; settings: in vivo
In short: (§1)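 Beagle dogs were given a single iv infusion at 1, 2 or 4 mg/kg. Plasma parent drug and released docetaxel were followed over time. Cmax, Tmax, AUC, MRT, t1/2, CL and Vss were reported by sex and for all dogs combined.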

[9] = MRT (0 to infinity) in female Beagle dog at 2 mg/kg,iv measured upto 24 hrs; assay type: ADME, organism-based, Canis lupus familiaris; settings: in vivo
[10] = Tmax in female rat at 8 mg/kg,iv measured upto 24 hrs; assay type: ADME, organism-based; settings: in vivo
[11] = Tmax in rat at 8 mg/kg,iv measured upto 24 hrs; assay type: ADME, organism-based; settings: in vivo
[12] = Volume of distribution at steady state in male rat at 4 mg/kg,iv measured upto 24 hrs; assay type: ADME, organism-based; settings: in vivo, read-out: Vdss
[13] = Clearance in female Beagle dog at 2 mg/kg,iv measured upto 24 hrs; assay type: ADME, organism-based, Canis lupus familiaris; settings: in vivo; in short: as §1
[14] = Toxicity in Beagle dog assessed as decrease in blood pressure at 1 to 4 mg/kg,iv measured after 1 to 4 hrs; assay type: organism-based, Canis lupus familiaris; settings: in vivo, dose lower 1 mg/kg, time lower 1 hrs, dose upper 4 mg/kg, time upper 4 hrs
[15] = Toxicity in Beagle dog assessed as decrease in body temperature at 1 to 4 mg/kg,iv measured after 1 to 4 hrs; assay type: organism-based, Canis lupus familiaris; settings: in vivo, dose lower 1 mg/kg, time lower 1 hrs, dose upper 4 mg/kg, time upper 4 hrs
[16] = Tmax in Beagle dog at 2 mg/kg,iv measured upto 24 hrs; assay type: ADME, organism-based, Canis lupus familiaris; settings: in vivo
[17] = Cmax in female Beagle dog at 2 mg/kg,iv measured upto 24 hrs; assay type: ADME, organism-based, Canis lupus familiaris; parameters: dose 2 mg/kg, time < 24 hrs, route iv; settings: in vivo; in short: as §1
[18] = AUC (0-infinity) in male Beagle dog at 4 mg/kg,iv measured upto 24 hrs; assay type: ADME, organism-based, Canis lupus familiaris; parameters: dose 4 mg/kg, time < 24 hrs, route iv; settings: in vivo
In short: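 Single iv dose: rats 2, 4 or 8 mg/kg by intravenous injection; Beagle dogs 1, 2 or 4 mg/kg by intravenous infusion. Plasma concentration–time data were analysed by sex and pooled. Reported parameters: Cmax, Tmax, AUC0−t, AUC0−∞, MRT0−∞, t1/2, CL, Vss, given as mean ± SD.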

4T1 [19] = assay: Synergistic antitumor activity against mouse 4T1 cells xenografted with BALB/c mouse assessed as decrease in tumor weight at 10 mg/kg,iv administrated in combination with doxorubicin once per week for 4 weeks; assay type: functional, organism-based
[20] = MRT (0 to infinity) in female rat at 4 mg/kg,iv measured upto 24 hrs; assay type: ADME, organism-based; settings: in vivo
[21] = Volume of distribution at steady state in Beagle dog at 2 mg/kg,iv measured upto 24 hrs; assay type: ADME, organism-based, Canis lupus familiaris; settings: in vivo, read-out: Vdss
[22] = MRT (0 to infinity) in male rat at 4 mg/kg,iv measured upto 24 hrs; assay type: ADME, organism-based; settings: in vivo
4T1 [23] = assay: Antitumor activity against mouse 4T1 cells implanted in BALB/c mouse assessed as decrease in serum TIMP-1 level at 5 mg/kg,iv administrated once per week for 4 weeks by ELISA; assay type: functional, organism-based
In short: (§2)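 4T1 fat-pad model in BALB/c mice, iv 5–20 mg/kg once weekly for 4 weeks, with vehicle and naive groups; serum MMP9, TIMP-1, IL-6 and S100A9 measured by mouse ELISA kits.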

4T1 [24] = assay: Antitumor activity against mouse 4T1 cells implanted in BALB/c mouse assessed as decrease in tumor MMP2 expression level at 5 to 20 mg/kg,iv administrated once per week for 4 weeks by western blot assay; assay type: functional, organism-based; settings: dose 5-20 mg/kg
In short: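 4T1 fat-pad model in BALB/c mice, iv once weekly for 4 weeks; MMP9, MMP2 and NOD1 in spleen, lung and tumour by western blot, β-actin loading control; bands averaged over five mice per group, representative of two independent experiments.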

[25] = Clearance in female Beagle dog at 4 mg/kg,iv measured upto 24 hrs; assay type: ADME, organism-based, Canis lupus familiaris; settings: in vivo; in short: as §1
4T1 [26] = assay: Antitumor activity against mouse 4T1 cells implanted in BALB/c mouse assessed as decrease in serum IL-6 level at 20 mg/kg,iv administrated once per week for 4 weeks by ELISA; assay type: functional, organism-based; in short: as §2
[27] = Drug metabolism in mouse hepatocytes assessed as MDA-205 metabolite formation at 20 uM incubated for 180 mins; assay type: ADME, cell-based, Hepatocyte; settings: 3 h
[28] = Drug excretion in rat bile at 4 mg/kg,iv measured upto 48 hrs; assay type: ADME, organism-based; settings: read-out: Drug excretion
In short: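 Rats were dosed iv. Bile was collected from 0 to 48 h, and cumulative excretion of the unchanged prototype was expressed as a percentage of the dose.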

[29] = Drug distribution in rat small intestine at 4 mg/kg,iv measured by 0.25 hrs; assay type: ADME, organism-based; settings: in vivo
In short: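 Rats received 4 mg/kg iv. Parent drug and released docetaxel were assayed in tissues and plasma from the first sampling at 0.25 h to 24 h. The lower limit of quantitation was 200 ng/g.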

4T1 [30] = assay: Antitumor activity against mouse 4T1 cells implanted in BALB/c mouse assessed as decrease in tumor MMP2 expression level at 5.7 mg/kg,iv administrated once per week for 4 weeks in presence of MDA-205 by western blot assay; assay type: functional, organism-based
In short: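 4T1 cells injected into mammary fat pads of BALB/c mice. Saline vehicle or test article given iv once weekly for 4 weeks. Spleen, lung and tumor lysates immunoblotted for MMP2/MMP9 with β-actin as loading control. Bands averaged over five mice per group, representative of two independent experiments.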

4T1 [31] = assay: Antitumor activity against mouse 4T1 cells xenografted with BALB/c mouse assessed as inhibition of tumor growth at 5.7 mg/kg,iv in presence of compound 5b administrated once per week for 4 weeks; assay type: functional; settings: 4T1, 672 h
In short: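 4T1 cells injected into mammary fat pads of BALB/c mice. Dosing iv once per week for 4 weeks, saline vehicle; single-agent arms were given alone or with the peptide component (5b or 6). Endpoints were body weight, tumour volume, tumour weight, lung metastatic nodule count and lung metastasis score. Mean ± SEM, n = 10; ANOVA and Student's t test.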

With `CC(=O)O[C@@]12CO[C@@H]1C[C@H](O)[C@@]1(C)C(=O)[C@H](O)C3=C(C)[C@@H](OC(=O)[C@H](OC(=O)CCC(=O)NCCCC[C@H](NC(=O)CC[C@@H](NC(=O)[C@H](C)NC(=O)/C=C/c4ccc(F)cc4Cl)C(N)=O)C(=O)O)[C@@H](NC(=O)OC(C)(C)C)c4ccccc4)C[C@@](O)([C@@H](OC(=O)c4ccccc4)[C@H]21)C3(C)C` the t1/2 [1] was 178 min, the Activity (4T1 [2]) was “Active” and the Activity [3] was “Non-Toxic”. For the same molecule, the Drug metabolism [4] was “Metabolite_Detected”, the MRT [5] was 52.8 min and the Cmax [6] was 15200 ng/mL. For the same molecule, the AUCt [7] was 81 µM·h, the Cmax [8] was 30100 ng/mL and the MRT inf [9] was 15.2 min. It also gave a Tmax [10] of 4.98 min, a Tmax [11] of 4.98 min and a Vd [12] of 0.073 L/kg. The clearance [13] was 5.04 mL/min/kg, the Activity [14] was “Non-Toxic” and the Activity [15] was “Non-Toxic”. The Tmax [16] was 30 min, the Cmax [17] was 14700 ng/mL and the AUC(0-inf) [18] was 15300 ng·h/mL. For the same molecule, the Activity (4T1 [19]) was “Active”, the MRT inf [20] was 15.7 min and the Vd [21] was 0.083 L/kg. The MRT inf [22] was 22.5 min, the Activity (4T1 [23]) was “Active” and the Activity (4T1 [24]) was “inactive”. The clearance [25] was 3.85 mL/min/kg, the Activity (4T1 [26]) was “Active” and the Drug metabolism [27] was “Metabolite_Detected”. The dose excreted at 48 h [28] was 82.9% and the Drug uptake [29] was “Active”.

In the case of `CC(=O)O[C@@]12CO[C@@H]1C[C@H](O)[C@@]1(C)C(=O)[C@H](O)C3=C(C)[C@@H](OC(=O)[C@H](O)[C@@H](NC(=O)OC(C)(C)C)c4ccccc4)C[C@@](O)([C@@H](OC(=O)c4ccccc4)[C@H]21)C3(C)C` [DOCETAXEL ANHYDROUS], the Activity (4T1 [30]) is reported as “inactive” and the inhibition in vivo at 5.7 mg/kg (4T1 [31]) is reported as 14.4%.
